ChEMBL document CHEMBL1136151, “Suzuki cross-coupling approaches to the synthesis of bioactive 3-substituted and 5-substituted-4-methoxy-6-methyl-2-pyrones” (Bioorg Med Chem Lett, 2003)

Columns and labels:
Assay type in all cases: functional
[1] = tested on: Aspergillus niger; assay: Percent growth of Aspergillus niger after 7 days of incubation; set-up: concentration or dose not given beside the values
Outline: (§1)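 Fungal plate assay: pyrone dissolved in absolute EtOH at 10mg/mL and pipetted 2 cm offset from the centre of the plate containing the organism. EtOH alone served as control. Growth is recorded as percentage of the organism after 72 h and after 7 days of incubation.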

[2] = tested on: Aspergillus niger; assay: Percent growth of Aspergillus niger after 72 hours of incubation; set-up: concentration or dose not given beside the values; outline: as §1
[3] = tested on: Bacillus subtilis; assay: Antimicrobial activity against Bacillus subtilis was determined after 96 hours of incubation
Outline: (§2)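 Disk diffusion: cellulose disks loaded with test compound and placed on bacterial plates, with an EtOH control disk. Incubation 96 h. Read-out is the radius (mm) of the inhibition zone.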

[4] = tested on: Botrytis cinerea; assay: Percent growth of Botrytis cinerea after 7 days of incubation; set-up: concentration or dose not given beside the values; outline: as §1
[5] = tested on: Botrytis cinerea; assay: Percent growth of Botrytis cinerea after 72 hours of incubation; set-up: concentration or dose not given beside the values; outline: as §1
[6] = tested on: Candida albicans; assay: Antimicrobial activity against Candida albicans was determined after 48 hours of incubation
Outline: (§3)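 Disk diffusion on yeast plates: cellulose disks carrying test compound, with an EtOH control. Incubation 48 h. The inhibition zone radius is recorded in mm.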

[7] = tested on: Fusarium oxysporum; assay: Percent growth of Fusarium oxysporum after 7 days of incubation; set-up: concentration or dose not given beside the values; outline: as §1
[8] = tested on: Fusarium oxysporum; assay: Percent growth of Fusarium oxysporum after 72 hours of incubation; set-up: concentration or dose not given beside the values; outline: as §1
[9] = tested on: Escherichia coli; assay: Antimicrobial activity against Escherichia coli was determined after 96 hours of incubation; outline: as §2
[10] = tested on: Globisporangium ultimum; assay: Percent growth of Pythium ultimum after 7 days of incubation; set-up: concentration or dose not given beside the values; outline: as §1
[11] = tested on: Globisporangium ultimum; assay: Percent growth of Pythium ultimum after 72 hours of incubation; set-up: concentration or dose not given beside the values; outline: as §1
[12] = tested on: Schizosaccharomyces pombe; assay: Antimicrobial activity against Schizosaccharomyces pombe was determined after 48 hours of incubation; outline: as §3
[13] = tested on: Saccharomyces cerevisiae; assay: Antimicrobial activity against Saccharomyces cerevisiae was determined after 48 hours of incubation; outline: as §3
[14] = tested on: Thanatephorus cucumeris; assay: Percent growth of Rhizoctonia solani after 7 days of incubation; set-up: concentration or dose not given beside the values; outline: as §1
[15] = tested on: Thanatephorus cucumeris; assay: Percent growth of Rhizoctonia solani after 72 hours of incubation; set-up: concentration or dose not given beside the values; outline: as §1
[16] = tested on: Staphylococcus aureus; assay: Antimicrobial activity against Staphylococcus aureus was determined after 96 hours of incubation; outline: as §2
[17] = tested on: Globisporangium mamillatum; assay: Percent growth of Pythium mammillatum after 7 days of incubation; set-up: concentration or dose not given beside the values; outline: as §1
[18] = tested on: Globisporangium mamillatum; assay: Percent growth of Pythium mammillatum after 72 hours of incubation; set-up: concentration or dose not given beside the values; outline: as §1

Structure (SMILES)	Growth [1]	Growth [2]	Activity [3]	Growth [4]	Growth [5]	Activity [6]	Growth [7]	Growth [8]	Activity [9]	Growth [10]	Growth [11]	Activity [12]	Activity [13]	Growth [14]	Growth [15]	Activity [16]	Growth [17]	Growth [18]
COc1cc(C)oc(=O)c1-c1ccc(C)cc1	100%	>95%	16 mm	100%	58%	0 mm	60%	11%	20 mm	100%	100%	0 mm	0 mm	100%	55%	0 mm	–	–
COc1cc(C)oc(=O)c1-c1ccc(C=O)cc1	>95%	83%	6 mm	100%	65%	0 mm	60%	11%	6 mm	100%	100%	0 mm	0 mm	100%	79%	0 mm	–	–
CCC/C=C/c1cc(C)oc(=O)c1	100%	>95%	16 mm	100%	47%	16 mm	45%	5%	19 mm	100%	100%	28 mm	0 mm	100%	49%	20 mm	–	–
COc1ccc(-c2c(OC)cc(C)oc2=O)cc1	82%	70%	0 mm	100%	62%	0 mm	60%	7%	0 mm	100%	100%	0 mm	0 mm	100%	81%	0 mm	–	–
COc1cc(=O)oc(C)c1-c1ccccc1	>90%	71%	6 mm	100%	47%	0 mm	51%	12%	6 mm	–	–	0 mm	0 mm	100%	67%	0 mm	–	–
CCCCC/C=C/c1c(OC)cc(=O)oc1C	95%	82%	19 mm	100%	12%	12 mm	24%	7%	20 mm	100%	100%	26 mm	12 mm	100%	33%	16 mm	94%	24%
COc1cc(C)oc(=O)c1-c1ccc(Cl)cc1	95%	>95%	17 mm	100%	58%	0 mm	60%	8%	18 mm	100%	100%	0 mm	30 mm	100%	51%	0 mm	–	–
Cc1cc(/C=C/c2ccccc2)cc(=O)o1	100%	100%	18 mm	100%	59%	0 mm	–	–	17 mm	100%	100%	18 mm	0 mm	100%	47%	0 mm	–	–
COc1cc(=O)oc(C)c1/C=C/c1ccccc1	90%	71%	6 mm	100%	47%	0 mm	51%	12%	6 mm	–	–	0 mm	0 mm	100%	67%	0 mm	–	–
COc1ccc(-c2c(OC)cc(=O)oc2C)cc1	90%	85%	14 mm	100%	53%	11 mm	61%	11%	5 mm	–	–	18 mm	0 mm	100%	69%	13 mm	–	–
COc1cc(C)oc(=O)c1-c1cccc([N+](=O)[O-])c1	100%	100%	6 mm	100%	–	0 mm	60%	12%	0 mm	100%	100%	0 mm	0 mm	100%	–	0 mm	–	–
CCCCCC/C=C/c1cc(C)oc(=O)c1	94%	89%	18 mm	100%	42%	20 mm	30%	5%	20 mm	100%	100%	29 mm	0 mm	100%	44%	18 mm	–	–
COc1cc(C)oc(=O)c1-c1ccccc1	100%	>95%	6 mm	100%	63%	0 mm	60%	7.4%	0 mm	100%	100%	0 mm	0 mm	100%	75%	0 mm	–	–
CCCC/C=C/c1c(OC)cc(C)oc1=O	91%	77%	19 mm	100%	51%	0 mm	48%	8%	20 mm	57%	37%	0 mm	0 mm	100%	43%	21 mm	100%	35%
COc1cc(C)oc(=O)c1/C=C/c1ccccc1	100%	>95%	0 mm	100%	58%	0 mm	60%	11%	0 mm	100%	100%	0 mm	0 mm	100%	92%	0 mm	–	–
